Assay outcomes: PubChem BioAssay, Johns Hopkins Ion Channel Center
MrgX1 allo act = positive allosteric modulators of MrgX1, primary screen, HEK293 cells, Fluo-4 calcium flux | Mas-related G-protein coupled receptor member X1 (Homo sapiens), Q96LB2 | FDSS; stronger effect = higher value | B-score at 10 µM | actives 0.63% (n = 310,000) | AID 588675, 2011;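 active = plate-corrected calcium response at least 3 library SD above typical, normal starting fluorescence, not activating the receptor alone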;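 note: compound read alongside a low EC10 to EC30 dose of BAM8-22 agonist; peak minus trough fluorescence over baseline measured at the second addition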
Target sequence (Q96LB2 whole entry, looked up): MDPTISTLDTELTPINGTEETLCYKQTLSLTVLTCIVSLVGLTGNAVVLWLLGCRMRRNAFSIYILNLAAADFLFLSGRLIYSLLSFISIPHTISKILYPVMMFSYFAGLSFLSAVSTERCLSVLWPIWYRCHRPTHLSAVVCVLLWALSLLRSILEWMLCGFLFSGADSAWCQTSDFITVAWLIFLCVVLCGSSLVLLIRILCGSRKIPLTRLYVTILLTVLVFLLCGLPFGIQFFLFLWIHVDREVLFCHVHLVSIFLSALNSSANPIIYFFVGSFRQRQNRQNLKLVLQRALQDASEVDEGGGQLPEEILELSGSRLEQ
MrgX1 agonist = agonists of human MrgX1 receptor, primary screen, HEK293 cells, Fluo-4 calcium flux | B-score at 10 µM | Mas-related G-protein coupled receptor member X1 (Homo sapiens), Q96LB2 | actives 0.44% (n = 310,000) | AID 588627, 2011 | Fluo-4 calcium fluorescence, agonist mode; stronger effect = higher value;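 active = calcium response B-score plate-corrected fluorescence ratio at least 3 library SD, with starting fluorescence B-score inside 5 SD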
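Test system: HEK293 cells stably expressing human MrgX1 receptor; Input: fifteen thousand cells per well; Dosing: compound delivered in addition one of three; Schedule: overnight seeding, then 1 h dark dye loading; Technique: Fluo-4 NW calcium fluorescence; Measure: B-scored fluorescence response ratio; Controls: positive and negative controls per plate.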
RGS4 act = RGS4 potentiators or activators, primary screen, cell-based, HEK293 M3R inducible RGS4, calcium flux | carbachol calcium flux Fluo4; stronger effect = lower value | B-score at 10 µM | actives 0.92% (n = 310,000);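 active = B-score of the integrated calcium signal more than 4 SD below the library mean, with starting fluorescence not abnormally high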;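 note: negative B-score means reduced calcium response which marks RGS4 activation or potentiation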
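Material: Inducible-RGS4 HEK293 cells carrying M3 receptor; also added: carbachol at ECmax as muscarinic agonist stimulus; incubation: compound preincubation 20 min at room temperature before agonist; signal: Fluo4-AM (2 µM) calcium-flux fluorescence, kinetic read; measure: integrated calcium ratio converted to B score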
MrgX1 antagonist = antagonists of human MrgX1 receptor, primary screen, HEK293 cells, Fluo-4 calcium flux; Mas-related G-protein coupled receptor member X1 (Homo sapiens), Q96LB2; B-score at 10 µM; BAM8-22 antagonism; stronger effect = lower value; AID 588676, 2011; actives 1.3% (n = 310,000);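 active = calcium-response B-score plate-corrected more than 3 library SD below zero, starting fluorescence within 5 deviations, no agonist response on first addition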;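 note: peak minus trough fluorescence over baseline after final BAM8-22 challenge near maximal dose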
RGS4 block = RGS4 inhibitors, primary screen, cell-based, HEK293 M3R inducible RGS4, calcium flux. B-score at 10 µM. actives 0.45% (n = 310,000). AID 463165, 2010. Fluo-4 calcium flux; stronger effect = higher value; triggered by carbachol at its EC20. Regulator of G-protein signaling 4 (Homo sapiens), P49798;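 active = B-score, a plate-corrected calcium signal, over three deviations above library mean, with baseline fluorescence within five deviations of library mean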;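 note: RGS4 expression induced by doxycycline in cells with stable M3 receptor; B-score is computed from the integrated fluorescence ratio over baseline after carbachol; higher B-score means a larger calcium signal and so more RGS4 inhibition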
Target sequence (P49798 whole entry, looked up): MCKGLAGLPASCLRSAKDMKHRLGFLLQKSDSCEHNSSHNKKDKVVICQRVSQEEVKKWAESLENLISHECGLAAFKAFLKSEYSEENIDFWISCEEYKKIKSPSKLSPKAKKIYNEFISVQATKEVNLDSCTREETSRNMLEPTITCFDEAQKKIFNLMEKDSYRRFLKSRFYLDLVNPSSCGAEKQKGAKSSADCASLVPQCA
MrgX1 PAM conf = MrgX1 positive allosteric modulators, duplicate retest, confirmation, HEK293 cells, Fluo-4 calcium flux; shares compounds with MrgX1 allo act; Fluo-4 calcium fluorescence, FDSS; activation (ratio percentage), % at 10 µM; actives 13% (n = 1,200); AID 602413, 2012;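 active = ratio at least 3 SD above the weak peptide control, stable starting fluorescence, no direct agonism earlier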;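 note: compound followed by low BAM8-22 agonist challenge near EC20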
HEK293 Ca flux = nonspecific calcium signal in parental HEK293, confirmation, counter-screen for MrgX1 antagonist project, parental HEK293 cells, Fluo-4 calcium flux; shares compounds with MrgX1 antagonist; Fluo-4 calcium fluorescence, FDSS; fluorescence ratio F(max-min)/F0 at 10 µM; actives 2% (n = 4,000); AID 624111, 2012;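 active = duplicate-averaged calcium fluorescence ratio at least three times the standard deviation of buffer wells, a nonspecific response in parental cells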
HEK293 Ca counter = calcium response in parental HEK293 cells, primary screen, counter-screen for MrgX1 allosteric activator project, cell-based, Fluo-4 calcium flux, duplicate; fluorescence ratio F(max-min)/F0 at 10 µM; actives 0.4% (n = 4,000); AID 624114, 2012; shares compounds with MrgX1 antagonist; Fluo-4 fluorescence ratio; stronger effect = higher value;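 active = calcium fluorescence ratio, averaged over duplicates, at least 3 SD of the buffer-well ratio, meaning a nonspecific response in receptor-free cells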;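 note: untransfected parental HEK293 lacking MrgX1 used as counterscreen for MrgX1 allosteric activators; fluorescence change taken during the second addition on a kinetic imager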
HEK293 Ca cntr2 = calcium response in parental HEK293 cells, primary screen, counter-screen for MrgX1 agonist project, cell-based, Fluo-4 calcium flux, duplicate, agonist mode; shares compounds with MrgX1 antagonist; Fluo-4 calcium fluorescence (FDSS); stronger effect = higher value; fluorescence ratio F(max-min)/F0 at 10 µM; actives 8.7% (n = 4,000); AID 624115, 2012;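 active = calcium fluorescence ratio at least three times the spread of buffer wells, meaning a non-specific response in parental cells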
A number is an active result; i = inactive; nt = no result shown. In the library only some 3.5% were active in any assay of this set; here they are far more common.

SMILES	MrgX1 allo act	MrgX1 agonist	RGS4 act	MrgX1 antagonist	RGS4 block	MrgX1 PAM conf	HEK293 Ca flux	HEK293 Ca counter	HEK293 Ca cntr2
Cc1ccc(OCC(=O)Nc2ccccc2-c2ccccc2)cc1	6.6	i	i	i	i	i	i	i	i
COc1ccccc1NC(=O)c1cccc(N2C(=O)C3C4C=CC(C4)C3C2=O)c1 (stereo unspecified)	i	i	i	i	i	nt	nt	nt	nt
COc1ccc(OCC(=O)N2CCN(S(=O)(=O)c3ccc(Cl)cc3)CC2)cc1	14	i	i	i	i	i	i	i	i
Cc1ccccc1-n1nc(C(=O)c2cccs2)cc(-c2nc3ccccc3[nH]2)c1=N	i	i	i	i	i	nt	nt	nt	nt
CCCCC(=O)NC(=S)Nc1c(C)cc(Br)cc1C	9.27	i	i	i	i	i	i	i	i
O=C(c1ccc(COc2ccc3c(c2)CCC3)o1)N1CCN(c2ccccc2)CC1	7.73	i	i	i	i	i	i	i	i
CC(C)(C)c1ccc(O)c(/C=N\O)c1	38	i	i	i	i	i	i	i	i
CCC(C)c1ccccc1NC(=S)NC(=O)c1ccco1 (stereo unspecified)	7.4	i	i	i	i	i	i	i	i
CCOC(=O)c1sc(NC(=O)c2ccccc2C(=O)O)c(C(=O)OCC)c1C	13	i	i	i	i	i	i	i	i
FC(F)Sc1ccc(NC(=S)NC2CCCC2)cc1	6.85	i	i	i	i	i	i	i	i
Cc1ccc(Nc2cc(C)c3ccc(O)cc3n2)cc1C	10	i	i	i	i	i	i	i	i
CC(Cc1ccccc1)Nc1ncnc2c1ncn2C1OC(CO)C(O)C1O (stereo unspecified)	7.6	i	i	i	i	i	i	i	i
CCCNc1c(NS(=O)(=O)c2cccc(C#N)c2)c(=O)oc2ccccc12	i	i	i	i	i	nt	nt	nt	nt
COCCN(C(=O)c1ccco1)c1nnc(-c2ccc(OC)c(OC)c2)s1	i	i	i	i	i	nt	nt	nt	nt
N/C(=N\NC(=O)c1ccccc1Cl)c1cc2ccccc2oc1=O	i	i	i	i	i	nt	nt	nt	nt
CC1=NNC(=O)/C1=C\c1cn(-c2ccccc2)nc1-c1ccc(F)cc1	nt	nt	i	nt	i	nt	nt	nt	nt
Cc1ccc(C)c(N2CCN(C(=O)c3csc(C)c3C)CC2)c1	6.9	i	i	i	i	i	i	i	i
CC[n+]1c(/C=C/Nc2ccccc2)oc2ccccc21	i	i	i	i	i	nt	nt	nt	nt
ClCc1ncc(-c2ccc(Cl)cc2)o1	i	i	i	i	i	nt	nt	nt	nt
COc1ccc(CCN(C)C(=O)c2cnc(C)cn2)cc1OC	i	i	i	i	i	nt	nt	nt	nt
CC(/C=N/n1c(-c2cccnc2)n[nH]c1=S)=C\c1ccccc1	i	i	i	i	i	nt	nt	nt	nt
COc1cc(-c2noc(C3CCCN(C(=O)c4c(F)cccc4F)C3)n2)cc(OC)c1OC (stereo unspecified)	i	i	i	i	i	nt	nt	nt	nt
CCCCC1(C)NC(=O)c2c(C)sc(C(=O)OCC)c2N1 (stereo unspecified)	8.33	i	i	i	i	i	i	i	i
CN(Cc1ccccc1C#N)S(=O)(=O)c1cccs1	i	i	i	i	i	nt	nt	nt	nt
Cc1ccc2nc(-c3cccc(Br)c3)cc(C(=O)NC3=NCCS3)c2c1	31	i	i	i	i	i	i	i	i
SMILES	MrgX1 allo act	MrgX1 agonist	RGS4 act	MrgX1 antagonist	RGS4 block	MrgX1 PAM conf	HEK293 Ca flux	HEK293 Ca counter	HEK293 Ca cntr2
CC(CCc1ccccc1)NC(=O)c1ccc(F)cc1 (stereo unspecified)	i	i	i	i	i	nt	nt	nt	nt
CCOC(=O)N1CCN(C(=S)Nc2cc(S(=O)(=O)N3CCOCC3)ccc2Cl)CC1	9.2	i	i	i	i	i	i	i	i
O=C(C1CCOCC1)N1CCCC(N2CCN(c3ccc(F)cc3)CC2)C1 (stereo unspecified)	i	i	i	i	i	nt	nt	nt	nt
O=C(/C=C/c1ccc(O)cc1)c1ccccc1	i	i	i	i	i	nt	nt	nt	nt
O=C(NCc1ccc(OC(F)(F)F)cc1)C1CC2Cn3c(nc4ccccc43)C2N1c1ccccc1 (stereo unspecified)	i	i	i	i	i	nt	nt	nt	nt
Cc1cc(C)c(S(=O)(=O)Nc2cccc(C(=O)O)c2)cc1S(=O)(=O)Nc1cccc(C(=O)O)c1	i	i	i	i	i	nt	nt	nt	nt
COC(=O)c1ccc(OC)c(CSc2nnc(COc3ccccc3)o2)c1	i	i	i	i	i	nt	nt	nt	nt
CN1CCN(C(CNC(=O)C(=O)NC2CCCC2)c2ccc(F)cc2)CC1 (stereo unspecified)	i	i	i	i	i	nt	nt	nt	nt
CCOC(=O)C1(Cc2cccc(F)c2)CCN(C(=O)c2ccoc2C)CC1	i	i	i	i	i	nt	nt	nt	nt
CC(C)(CO)NC(=S)NCc1ccco1	i	i	i	i	i	nt	nt	nt	nt
Nc1c2c(nc3ccc(Br)cc13)N(Cc1ccccc1)CC2	8.3	i	i	i	i	i	i	i	i
Cc1ccc(NC(=O)N2CCCC2C(=O)NCC2CCCCC2)cc1 (stereo unspecified)	10	i	i	i	i	i	i	i	i
CCc1ccc2[nH]c(O)c(N=NC3=NC(=O)CS3)c2c1	i	i	i	i	i	nt	nt	nt	nt
CNc1nc2[nH]c(=O)c3c(c2s1)OC(N)=C(C#N)C3c1cccc(F)c1 (stereo unspecified)	17.4	i	i	i	i	i	i	i	i
O=[N+]([O-])c1ccc(Cl)c(S(=O)(=O)Nc2ccc(-c3ccc(N4CCOCC4)nn3)cc2)c1	i	i	i	i	i	nt	nt	nt	nt
O=C(COC(=O)c1ccccc1NCCO)NNC(=O)c1cccs1	i	i	i	i	i	nt	nt	nt	nt
O=[N+]([O-])c1ccc(Cl)c(S(=O)(=O)Nc2ccc(S(=O)(=O)N3CCOCC3)cc2)c1	i	i	i	i	i	nt	nt	nt	nt
CC(C)(C)Sc1ccc2nc3c(n2c1)CCCC3	16	i	i	i	i	i	i	i	i
OC1C(O)C(O)C(O)C(O)C1O (stereo unspecified)	i	i	i	i	i	nt	nt	nt	nt
COc1ccccc1CCNC(=O)CSc1ccc(-c2cccs2)nn1	7.9	i	i	i	i	i	i	i	i
